{"source": "paper PMC6885571", "about": "(International Journal of Nanomedicine, 2019)", "key": {"[1]": {"test_system": "nasal mucosa", "experiment": "Test for nasal toxicity of NEs", "assay_type": "in vivo, Wistar rats", "settings": "rats, intranasal, 14 consecutive days; mucosa on days 1, 7, 14", "summary_of_the_method": "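Male Wistar rats (200 g), four groups of three, dosed intranasally. Groups: saline (negative control), 1% sodium deoxycholate in 50 µL saline (positive control), or one of two nanoemulsions for 14 consecutive days. Nasal mucosa collected after sacrifice on days 1, 7 and 14, fixed 24 h in 10% buffered formalin, dehydrated in ethanol, cleared in xylene and paraffin-embedded. Sections stained with H&E and examined by light microscopy.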"}, "[2]": {"experiment": "In vitro drug release, dialysis bag in phosphate buffer pH 6.8", "assay_type": "physicochemical", "settings": "at 24 h; phosphate buffer pH 6.8, 37 °C", "summary_of_the_method": "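Dialysis bag (12–14 kDa cut-off), pre-soaked overnight in medium, held 1 mL of freshly prepared nanoemulsion (5 mg/mL drug). Bag placed in 100 mL phosphate buffer pH 6.8 at 37 °C, shaken at 50 rpm. At set times 4 mL was withdrawn and replaced with fresh medium. HupA measured by HPLC (C18, methanol–water 43:57, 308 nm), plotted as cumulative % released versus time. Drug suspension run under the same sink conditions.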"}, "[3]": {"experiment": "Pharmacokinetic study after intranasal administration", "assay_type": "in vivo, Wistar rats", "settings": "rats", "summary_of_the_method": "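Wistar rats (200±20 g) anaesthetised with 10% chloral hydrate received 50 µL of formulation through a PE 10 tube inserted 1 cm into the nostril. Orbital blood and tissues taken at 0.083–24 h (11 points). Plasma or tissue homogenate alkalised with 2 mol/L NaOH, extracted with 2 mL ethyl acetate, dried under nitrogen, redissolved in methanol and assayed by HPLC. Parameters calculated by software; mean±SD, n=6.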"}, "[4]": {"experiment": "Saturation solubility of HupA in oils, surfactants and co-surfactants", "assay_type": "physicochemical", "settings": "thermodynamic from solid", "summary_of_the_method": "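Excess HupA added to 0.2 mL vehicle, vortexed 10 min, then kept 24 h at 37±0.5 °C in a shaking water bath. Mixture centrifuged at 6000 rpm for 10 min and supernatant filtered (0.45 µm). 0.1 mL diluted in methanol and dissolved drug quantified by HPLC.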"}, "[5]": {"test_system": "hCMEC/D3 cells", "experiment": "Cellular uptake and transporter/endocytosis inhibition assay", "assay_type": "cell-based, human", "settings": "30 min pre-incubation with inhibitor", "summary_of_the_method": "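hCMEC/D3 cells grown to 90% confluence, then pre-incubated 30 min at 37 °C, 5% CO2 with one inhibitor: verapamil 10 µM, MK571 10 µM, ko143 1 µM, […], aprotinin 200 µg/mL, colchicine 2.5 µM or […]. Nanoemulsion or HupA solution added for 1 h. Cells washed with ice-cold PBS, lysed in 1% Triton X-100, dichloromethane-extracted and analysed by HPLC; mean±SD, n=3.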"}}}
{"compound": "C[C@H](CCC(=O)[O-])[C@H]1CC[C@H]2[C@@H]3CC[C@@H]4C[C@H](O)CC[C@]4(C)[C@H]3C[C@H](O)[C@]12C.[Na+]", "note": "[1% deoxycholic acid sodium solution, deoxycholic acid sodium]", "values": [{"measurement": "nasal mucosa toxicity (histology)", "setting": "[1]", "value": "extensive damage to the nasal mucosa"}]}
{"compound": "C/C=C1\\[C@H]2C=C(C)C[C@]1(N)c1ccc(=O)[nH]c1C2", "note": "[HupA Solution]", "values": [{"measurement": "drug released", "setting": "[2]", "value": 63, "unit": "%"}, {"measurement": "AUC(0-t)", "setting": "[3]; brain", "value": 0.021507, "unit": "µg·h/mL"}, {"measurement": "AUC(0-∞)", "setting": "[3]; brain", "value": 0.023765, "unit": "µg·h/mL"}, {"measurement": "Cmax", "setting": "[3]; brain", "value": 0.01329, "unit": "µg/mL"}, {"measurement": "MRT(0-t)", "setting": "[3]; brain", "value": 1.255, "unit": "h"}, {"measurement": "MRT(0-∞)", "setting": "[3]; brain", "value": 1.674, "unit": "h"}, {"measurement": "T1/2", "setting": "[3]; brain", "value": 1.173, "unit": "h"}, {"measurement": "Tmax", "setting": "[3]; brain", "value": 0.25, "unit": "h"}, {"measurement": "AUC(0-t)", "setting": "[3]; plasma", "value": 0.051188, "unit": "µg·h/mL"}, {"measurement": "AUC(0-∞)", "setting": "[3]; plasma", "value": 0.051378, "unit": "µg·h/mL"}, {"measurement": "Cmax", "setting": "[3]; plasma", "value": 0.05695, "unit": "µg/mL"}, {"measurement": "MRT(0-t)", "setting": "[3]; plasma", "value": 1.153, "unit": "h"}, {"measurement": "MRT(0-∞)", "setting": "[3]; plasma", "value": 1.439, "unit": "h"}, {"measurement": "T1/2", "setting": "[3]; plasma", "value": 0.769, "unit": "h"}, {"measurement": "Tmax", "setting": "[3]; plasma", "value": 0.25, "unit": "h"}]}
{"compound": "C/C=C1\\[C@H]2C=C(C)C[C@]1(N)c1ccc(=O)[nH]c1C2", "note": "[HupA, Huperzine A]", "values": [{"measurement": "solubility at 24 h", "setting": "[4]; Capryol90, 37 °C, oil or lipid", "value": "38.33 ± 0.15", "unit": "mg/mL"}, {"measurement": "solubility at 24 h", "setting": "[4]; Cremophor EL, 37 °C", "value": "34.7 ± 0.09", "unit": "mg/mL"}, {"measurement": "solubility at 24 h", "setting": "[4]; Grape seed oil, 37 °C, oil or lipid", "value": "1.96 ± 0.01", "unit": "mg/mL"}, {"measurement": "solubility at 24 h", "setting": "[4]; L.A.S, 37 °C", "value": "34.96 ± 0.13", "unit": "mg/mL"}, {"measurement": "solubility at 24 h", "setting": "[4]; LABRAFIL M 1944 CS, 37 °C, oil or lipid", "value": "19.7 ± 0.24", "unit": "mg/mL"}, {"measurement": "solubility at 24 h", "setting": "[4]; Labrasol, 37 °C", "value": "102.2 ± 0.65", "unit": "mg/mL"}, {"measurement": "solubility at 24 h", "setting": "[4]; PEG400, 37 °C, organic solvent or mixture", "value": "98.41 ± 0.35", "unit": "mg/mL"}, {"measurement": "solubility at 24 h", "setting": "[4]; Plurol Oleique CC 497, 37 °C", "value": "15.5 ± 0.31", "unit": "mg/mL"}, {"measurement": "solubility at 24 h", "setting": "[4]; Propanediol, 37 °C, organic solvent or mixture", "value": "65.3 ± 0.91", "unit": "mg/mL"}, {"measurement": "solubility at 24 h", "setting": "[4]; Soybean oil, 37 °C, oil or lipid", "value": "2.73 ± 0.07", "unit": "mg/mL"}, {"measurement": "solubility at 24 h", "setting": "[4]; Span 80, 37 °C", "value": "13.35 ± 0.12", "unit": "mg/mL"}, {"measurement": "solubility at 24 h", "setting": "[4]; Tween 80, 37 °C", "value": "21 ± 0.45", "unit": "mg/mL"}, {"measurement": "solubility at 24 h", "setting": "[4]; isopropyl myristate (IPM), 37 °C, oil or lipid", "value": "2.43 ± 0.01", "unit": "mg/mL"}]}
{"compound": "Aprotinin", "values": [{"measurement": "effect of inhibitor on transport of HupA-NE across the cells", "setting": "[5]; then HupA-NE 1 h", "value": "restricted transport"}, {"measurement": "effect of inhibitor on Lf-HupA-NE transport", "setting": "[5]; then Lf-HupA-NE 1 h", "value": "mildly reduced"}]}
